Tested on: MS2 coat protein
Test: apparent Kd, MS2 coat protein; higher = weaker binding; RNA-MaP array; FMN 200 µM where present
Method in brief: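 Designs on Illumina sequencing-chip clusters, transcribed by stalled E. coli RNA polymerase, were exposed to SNAP-549-labelled MS2 coat protein in doubling steps from 0.7 or 1.5 nM up to 3 µM, without and then with constant ligand. The buffer held 100 mM Tris-HCl pH 7.5, 80 mM KCl, 4 mM MgCl2, BSA, DTT, yeast tRNA and Tween-20. Apparent Kd values are medians of filtered per-cluster binding-curve fits to green signal normalised to red-channel RNA signal and control-cluster median Fmax.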

[1] = designed as: ON switch for flavin mononucleotide, no ligand
[2] = ligand present: flavin mononucleotide, designed as: ON switch for flavin mononucleotide
[3] = designed as: OFF switch for flavin mononucleotide, no ligand
[4] = ligand present: flavin mononucleotide, designed as: OFF switch for flavin mononucleotide

With “GCCAUCGCAUGAGGAUAUGCUCCCGUUUCGGGAGCAGAAGGCAUGUCACAAGACAUGAGGAUCACCCAUGUAGAUAAGAUGGCA” the “apparent Kd” value [1] was 0.257 µM and the “apparent Kd” value [2] was 0.00949 µM.

With “AUCAUCUUGUCAGGAUAUGCGUGUCAACGAAAGUAGACAAUCUUAAUAACAUGAGGAUCACCCAUGUAGAAGGGACGAGAUGAU” the “apparent Kd” value [3] was 0.0198 µM and the “apparent Kd” value [4] was 0.021 µM.

“CGGCUGCUACGCCAGCUCGACGCACAGGAUAUGCUGUUACAUGAGGAUCACCCAUGUGGCCAAGAGCAGAAGGGUGAUUCGCGA” was tested, and the “apparent Kd” value [1] was 0.0336 µM and the “apparent Kd” value [2] was 0.035 µM.

“UUGAUUCAUUCCUCCAUAAACAUGAGGAUCACCCAUGUAAGUGAGGAUAUAGUUGGAGUAGUAUACUAGAAGGCACUUAGAUAU” was tested, and the “apparent Kd” value [3] was 0.0123 µM and the “apparent Kd” value [4] was 0.00975 µM.

With “UAAUAAUUAUGAGGAUAUAUACAACAUGAGGAUCACCCAUGUACCCAUGUAGUAGAAGGCAUAUUUUUAGUUAAUAACACAACU” the “apparent Kd” value [1] was 0.0713 µM and the “apparent Kd” value [2] was 0.03 µM.

In the case of “AAGGAUCGAGGAUAUACAUAGAUACAGAUACAUGUAGACCUACAUGAGGAUCACCCAUGUAGAAGGCGAUCAUA”, the “apparent Kd” value [3] was 0.0188 µM and the “apparent Kd” value [4] was 0.0337 µM.

With “AUAAAACGAGGAUAUGCUGGGCUUCUGUGAUGCAUAUGCUCACAUGAGGAUCACCCAUGUAGAAGGUGUAAAAU” the “apparent Kd” value [3] was 0.278 µM and the “apparent Kd” value [4] was 0.289 µM.

“ACACUGUGAGGAUAUACAUGAGGAUCACCCAUGUUAAGGAAGUCGUGGUUAAUUUAAGGUAGAAGGCGCUUAUU” was tested, and the “apparent Kd” value [3] was 0.0413 µM and the “apparent Kd” value [4] was 0.0428 µM.

“AGCUACGUUUCGUAGCAGUGUCAUCGAGAAGGCUCAUAAACAUGAGGAUCACCCAUGUAAACAUGGGAGGAUAUCGAUGAUACA” was tested, and the “apparent Kd” value [1] was 0.0396 µM and the “apparent Kd” value [2] was 0.0065 µM.

In the case of “AAAACACAUGAGGAUCACCCAUGUGAGGAUAUGUCCAUGCUCGGCAAACCGGGCAUGGACAGAAGGCACAUAAA”, the “apparent Kd” value [3] was 0.045 µM and the “apparent Kd” value [4] was 0.0467 µM.

With “AAGAAGUGAGGAUAUGCUGCUCGUCACUUGCGUGAUGAGUAGCAGAAGGCACAUGAGGAUCACCCAUGUAAAGA” the “apparent Kd” value [3] was 0.044 µM and the “apparent Kd” value [4] was 0.053 µM.

For “AGAACAUGAGGAUCACCCAUGUAAAGAUCGGUCAAUAAGGGUGAGGAUAUGCUUAAAAUAAGGUAGCAGAAGGUACUUGGUGCA”, the “apparent Kd” value [1] was 0.0912 µM and the “apparent Kd” value [2] was 0.245 µM.

For “GGUACUCAAAGAGUACCAAUACGAACAUGAGGAUCACCCAUGUAGGAUAUGAAAACGCCGGAGUAUCAGAAGGACAUGUGCCUA”, the “apparent Kd” value [3] was 0.0126 µM and the “apparent Kd” value [4] was 0.0213 µM.

“GUAGUACAUGAGGAUCACCCAUGUGUGGGCGCGUGAGGAUAUGUCCGUACCUGGCGUACGAUAGAAGGCAUGGUGC” was tested, and the “apparent Kd” value [1] was 0.0533 µM and the “apparent Kd” value [2] was 0.0284 µM.

In the case of “AGCUAGUCAGGAUAUACGUACAUGUCAUUAGACGUGAAGGGACAUGAGGAUCACCCAUGUAGAAGGGACUAGCA”, the “apparent Kd” value [3] was 0.04 µM and the “apparent Kd” value [4] was 0.164 µM.

With “GGUGAAGCAGGAUAUGUGCCGAUAUACAUGAGGAUCACCCAUGUCAUGUAGGAACCGCGUAUAGAAGGGCUUCACC” the “apparent Kd” value [3] was 0.0392 µM and the “apparent Kd” value [4] was 0.0671 µM.

In the case of “CAGUGCAAUGUAGGAUAUGCUCAGGAUAACUGAGCAGAAGGACAUGAGGAUCACCCAUGUCAAAUGAAAGAUAAUAAAGCACUG”, the “apparent Kd” value [3] was 0.0143 µM and the “apparent Kd” value [4] was 0.0178 µM.

“AACAUGUCAGGAUAUGCGAAGGCGUCUGACAGACGAGGCUAGCAGAAGGGACAUGAGGAUCACCCAUGUAAAAA” was tested, and the “apparent Kd” value [3] was 0.0989 µM and the “apparent Kd” value [4] was 0.129 µM.

In the case of “UUGGACGUCGUAGGAUAUGUAGGAUAUUCCUACAUGAGGAUCACCCAUGUUGGCAUGGAAGAAGGACAGAAGGACGAUGUCCAU”, the “apparent Kd” value [1] was 0.158 µM and the “apparent Kd” value [2] was 0.00494 µM.

With “CGCAAGUAUACAUGAGGAUACAUGAGGAUCACCCAUGUUAUCAGAAGGUACUAUUAGAGAUAGAGUAAGGAUAUGAAAUUUGUG” the “apparent Kd” value [1] was 0.00788 µM and the “apparent Kd” value [2] was 0.0173 µM.

In the case of “AAUUAAUUAAUUAAUUGCUGACAUACAUGAGGAUCACCCAUGUAGGAUAUCGUCAGGAAUACUGACGAGAAGGACAUAGUCAGC”, the “apparent Kd” value [3] was 0.0149 µM and the “apparent Kd” value [4] was 0.0163 µM.

With “CAGUGCAAUGUAGGAUAUGCUCAGGAAUACUGAGCAGAAGGACAUGAGGAUCACCCAUGUACUAUGAAAGAUAAUAAAGCACUG” the “apparent Kd” value [3] was 0.0135 µM and the “apparent Kd” value [4] was 0.0182 µM.

“GUACUUGUGCAGAAGGGCAUUUAAUUAGAUUUUUAUGUUGAUCAGAAAUGCAGGAUAUGUUAAACAUGAGGAUCACCCAUGUAC” was tested, and the “apparent Kd” value [1] was 0.171 µM and the “apparent Kd” value [2] was 0.0131 µM.

In the case of “UAAAUAAGUGUGAGGAUAUGCUGGUCCUUGGAUCAGCAGAAGGCACAUGAGGAUCACCCAUGUAAUAUAUUUAU”, the “apparent Kd” value [3] was 0.0852 µM and the “apparent Kd” value [4] was 0.316 µM.

With “AUUUUGUGAGGAUAUUAGUUUUAUGAUUGGAGGAGUUUGGCUGAGAAGGCACAUGAGGAUCACCCAUGUAAAUC” the “apparent Kd” value [3] was 0.0353 µM and the “apparent Kd” value [4] was 0.0411 µM.

In the case of “GGUGCAUAUGAGAAGGCGAUCAUGAAACAUGAUCGAGGAUAUCAUGUAAACAUGAGGAUCACCCAUGUAUGGGAAUAUUGCACC”, the “apparent Kd” value [1] was 0.176 µM and the “apparent Kd” value [2] was 0.0126 µM.

With “AUAAAUCAUGUAGGAUAUGCGUGGCGAAGCUAUGCAGAAGGACAUGAGGAUCACCCAUGUCGUUCCGUCUGCGUACAGACGGAA” the “apparent Kd” value [3] was 0.0338 µM and the “apparent Kd” value [4] was 0.306 µM.

With “GAGAAGAGGGAAGGAUAUACAUGAGGAUCACCCAUGUAGAUAGGUUUAAUAGGUUGUUGUAGUUUGUAGAAGGUCCGGUUUGUU” the “apparent Kd” value [3] was 0.0178 µM and the “apparent Kd” value [4] was 0.0167 µM.

For “CUUUUGUGAGGAUAUCAGUAGUAAAAAAAUAAAAUUACUACUGAGAAGGUACAUGAGGAUCACCCAUGUUCCUC”, the “apparent Kd” value [3] was 0.0142 µM and the “apparent Kd” value [4] was 0.0176 µM.

In the case of “ACAUGAUAUGUAGGAUAUCACAACUUGUGUUAUAAAAUUGUAUUUUAGGAUUGAGAAGGACAUUUACAUGAGGAUCACCCAUGU”, the “apparent Kd” value [3] was 0.0155 µM and the “apparent Kd” value [4] was 0.0128 µM.

“GCGUAAUAGGUGUAGCUAGUCGUGCAAGAAGGGUGGUGAACAUGAGGAUCACCCAUGUGGUCAAUACAGGAUAUUGCUAUACGC” was tested, and the “apparent Kd” value [1] was 0.572 µM and the “apparent Kd” value [2] was 0.139 µM.

For “GCACGGUAAGUGAGGAUAUACCUCUGGAUACAGAGGUAGAAGGCACAUGAGGAUCACCCAUGUCUCAGCCGUGC”, the “apparent Kd” value [3] was 0.0163 µM and the “apparent Kd” value [4] was 0.0782 µM.

For “AGUAAGAUGCAGAAGGUGUUAGCUAGAGCUACGACAUGAGGAUCACCCAUGUACUAGAAAACGUACAAGGAUAUGCAUCUUACA”, the “apparent Kd” value [1] was 0.00736 µM and the “apparent Kd” value [2] was 0.00598 µM.

For “GACAUGGUCCAGAAGGGCUAUUUAUUUAAGUACGAUUUAGAACAGCAUAGCAGGAUAUGGCUAACAUGAGGAUCACCCAUGUUC”, the “apparent Kd” value [1] was 0.0193 µM and the “apparent Kd” value [2] was 0.0119 µM.

With “UGUUGUAUUACAGGAUAUCUAUUAUUUUUACUUAGAGAAGGGUAUUCACAUGAGGAUCACCCAUGUAUAUACGAGGAAGUUGUG” the “apparent Kd” value [1] was 0.0542 µM and the “apparent Kd” value [2] was 0.056 µM.

With “AAGUUGUCAGGAUAUCGUUAAUUUAGUUGUUUGUAUUAGUUCGAGAAGGGACAUGAGGAUCACCCAUGUUUGCA” the “apparent Kd” value [3] was 0.0264 µM and the “apparent Kd” value [4] was 0.034 µM.

Source: the EternaBench riboswitch data
